≈ marks a conversion by molar mass, not a printed value.

This note sets out measurements from ChEMBL document CHEMBL2150998, “Antibiotic and antimalarial quinones from fungus-growing ant-associated Pseudonocardia sp” (J Nat Prod, 2012).

One assay deals with Bacillus subtilis. The assay can be described thus: Antibacterial activity against Bacillus subtilis 3610 after 24 hrs. It is filed as functional. The following applies: subsp. subtilis str. NCIB 3610, 24 h. The procedure, abridged:
(§1)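 Overnight cultures at 30 °C in LB (E. coli, B. subtilis) or YPD (C. albicans, S. cerevisiae) were diluted to OD600 0.01. Compounds came from 5 mg/mL DMSO stocks, 2-fold serially diluted, at final 50 to 0.1 μg/mL. Growth ran 24 h at 30 °C with OD600 read-out. MIC was the lowest concentration giving <5% of maximum OD600. Assays were run in duplicate, with dynemicin A as positive control.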

The subject of the next assay is Candida albicans. The assay can be described thus: Antifungal activity against Candida albicans after 24 hrs. It is filed as functional. The procedure, abridged:
as §1

The test system of a further assay is Saccharomyces cerevisiae. The assay can be described thus: Antifungal activity against Saccharomyces cerevisiae after 24 hrs. It is filed as functional. In a few lines:
as §1

In the next assay the test system is Escherichia coli. The assay can be described thus: Antibacterial activity against Escherichia coli K12 after 24 hrs. It is filed as functional. The following applies: K-12, 24 h. In a few lines: as §1
In the next assay the test system is HepG2. The assay can be described thus: Cytotoxicity against human HepG2 cells after 2 days by CellTiter-Glo assay. It is filed as cell-based. The following applies: HepG2, 48 h. In a few lines:
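HepG2 hepatoma cells were kept in DMEM with 10% FBS and 1% antibiotic–antimycotic (37 °C, 5% CO2). 15 000 cells/well were exposed in triplicate to compounds at 0–50 μg/mL with 1% DMSO final, 2 days at 37 °C. Viability was read by CellTiter-Glo luminescence. IC50 came from a standard inhibition dose–response fit, mean of two independent experiments.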
On the technique in general: In ATP-based viability assays light output follows the ATP content of the culture.

Another assay relates to Plasmodium berghei. The assay can be described thus: Antiplasmodial activity against luciferase-expressing sporozoite of Plasmodium berghei ANKA infected in human HepG2 cells assessed as reduction of parasite load after 2 days. In kind it is functional, organism-based. The following applies: HepG2, 48 h. In a few lines: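 HepG2 cells (15 000/well, 384-well) were infected with 4000 luciferase-expressing P. berghei ANKA sporozoites, taken from infected Anopheles stephensi, with compounds in triplicate. Final DMSO was 1%, compounds 0–50 μg/mL, 2 days at 37 °C. Parasite load was read by Bright-Glo luminescence. IC50 came from a standard inhibition dose–response fit, mean of two independent experiments. Atovaquone was the positive control.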

The MIC is the lowest concentration found to suppress growth. The low end stands for greater potency, the high end for weaker potency. For orientation: IC50 means the concentration that gives 50% inhibition. `COc1cccc2c1C(=O)c1ccc3cc(C)cc(O[C@@H]4O[C@H](C(=O)O)[C@@H](O)[C@H](O)[C@H]4O)c3c1C2O` (relative stereo): the MIC in the assay with Bacillus subtilis, against Candida albicans, against Saccharomyces cerevisiae and against Escherichia coli was more than 50 µg/mL each time. Moreover, the IC50 was more than 100 µM in the assay on HepG2 and 38 µM in the assay on Plasmodium berghei.

Consider `COc1cccc2c1C(=O)c1ccc3cc(C)cc(O)c3c1C2=O`, for which the MIC in the assay on Bacillus subtilis is 3.13 µg/mL (≈ 9.83 µM); with Candida albicans, more than 50 µg/mL; against Saccharomyces cerevisiae, more than 50 µg/mL; in the assay with Escherichia coli it was more than 50 µg/mL. Moreover, the IC50 in the assay on HepG2 came to 36.1 µM; with Plasmodium berghei, 3 µM.

On to `COC1=C(C(=O)O)[C@H](C)[C@@]23O[C@]24c2cc(O)c5c(c2N[C@H]3C#C/C=C\C#C[C@H]14)C(=O)c1c(O)ccc(O)c1C5=O` [DYNEMICIN A], for which the MIC with Bacillus subtilis worked out at 0.00016 µg/mL (≈ 0.000298 µM); against Candida albicans, 0.156 µg/mL (≈ 0.29 µM); with Saccharomyces cerevisiae it was 0.156 µg/mL (≈ 0.29 µM); against Escherichia coli it was 0.313 µg/mL (≈ 0.582 µM).

In the case of `COc1cccc2c1C(=O)c1ccc3c(c1C2=O)C(=O)C[C@](C)(O)C3`, the MIC against Bacillus subtilis was 25 µg/mL (≈ 74.3 µM); in the assay with Candida albicans, more than 50 µg/mL; in the assay on Saccharomyces cerevisiae, more than 50 µg/mL; with Escherichia coli it was more than 50 µg/mL. The half-inhibitory concentration (IC50) was more than 100 µM in the assay on HepG2 and 18.5 µM in the assay with Plasmodium berghei.

For `COc1cccc2c1C(=O)c1ccc3cc(C)c(O[C@@H]4O[C@H](C(=O)O)[C@@H](O)[C@H](O)[C@H]4O)c(O)c3c1C2=O` [PSEUDONOCARDONE C], the MIC against Bacillus subtilis, against Candida albicans, against Saccharomyces cerevisiae and against Escherichia coli was more than 50 µg/mL throughout. For the same molecule, the half-maximal inhibitory concentration (IC50) in the assay with HepG2 and in the assay with Plasmodium berghei was more than 100 µM in each case.

Regarding `COc1cccc2c1C(=O)c1ccc3cc(C)cc(O[C@@H]4O[C@H](C(=O)O)[C@@H](O)[C@H](O)[C@H]4O)c3c1C2=O` [PSEUDONOCARDONE B], the MIC against Bacillus subtilis, in the assay with Candida albicans, against Saccharomyces cerevisiae and with Escherichia coli was more than 50 µg/mL throughout. Also, the IC50 with HepG2 was more than 100 µM; with Plasmodium berghei it was 50 µM.
